pKd, pKi: −log10 of the molar value. “And” between values parts separate entries of the source, which are not always exact repeats. Equal entries are not always repeated. Where two headings read alike, the source gives them in different places.
Tests used:
wild type cytochrome bo3 [1] = target: T1, wild type cytochrome bo3 (Escherichia coli, UniProt P0ABI8); experiment: EPR of the semiquinone formed at the QH-site; assay type: biochemical, E. coli; details: excess (5-fold) of inhibitor
Outline: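 Continuous-wave X-band EPR of wild-type enzyme purified in dodecylmaltoside, carrying bound ubiquinone-8 at the QH site. Enzyme was incubated with a 5-fold excess of test compound, at 50 μM enzyme in one series. Sample preparation followed earlier published methods.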

wild type cytochrome bo3 [2] = target: T1, wild type cytochrome bo3; experiment: steady state ubiquinol-1 oxidase activity; assay type: biochemical, E. coli; details: for pattern of inhibition: double-reciprocal plot vs ubiquinol-1
cytochrome bo3 D188N [3] = target: T2, cytochrome bo3 D188N (Escherichia coli, UniProt P0ABI8, D188N); experiment: HQNO binding monitored by fluorescence anisotropy; parameters: species or system E. coli; details: read-out: Kd HQNO
cytochrome bo3 W^II136A [4] = target: cytochrome bo3 W^II136A (Escherichia coli, UniProt P0ABI8); experiment: HQNO binding monitored by fluorescence anisotropy; parameters: species or system E. coli; details: read-out: Kd HQNO
cytochrome bo3 D188A [5] = target: T3, cytochrome bo3 D188A (Escherichia coli, UniProt P0ABI8, D188A); experiment: HQNO binding monitored by fluorescence anisotropy; parameters: species or system E. coli; details: read-out: Kd HQNO
[6] = target: wild type cytochrome bo3 (no bound Q8) (Escherichia coli, UniProt P0ABI8); experiment: HQNO binding monitored by fluorescence anisotropy; parameters: species or system E. coli; details: read-out: Kd HQNO
Outline: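 Quinone-free enzyme was made by diluting ≥50-fold into 50 mM K2HPO4, 0.1% Triton X-100, pH 8.3, and binding to Ni-NTA for several hours at 4 °C. It was washed into dodecylmaltoside, eluted with 100 mM imidazole and dialysed. Enzyme was titrated into pH 8.3 dodecylmaltoside buffer holding fixed 1 μM test compound. Anisotropy was read at ex 341/em 480 nm against a ligand-free control, and fit with an independent-sites model.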

cytochrome bo3 R257Q [7] = target: T4, cytochrome bo3 R257Q (Escherichia coli, UniProt P0ABI8, R257Q); experiment: HQNO binding monitored by fluorescence anisotropy; parameters: species or system E. coli; details: read-out: Kd HQNO
wild type cytochrome bo3 [8] = target: T1, wild type cytochrome bo3; experiment: HQNO binding monitored by fluorescence anisotropy; parameters: species or system E. coli; details: for pKd: read-out: Kd HQNO
cytochrome bo3 H98S = cytochrome bo3 H98S (Escherichia coli, UniProt P0ABI8, H98S); experiment: HQNO binding monitored by fluorescence anisotropy; parameters: species or system E. coli; details: read-out: Kd HQNO
cytochrome bo3 D188N [9] = target: T2, cytochrome bo3 D188N; experiment: steady state ubiquinol-1 oxidase activity; assay type: biochemical, E. coli; details: read-out: KM UQ1H2
cytochrome bo3 R257Q [10] = target: T4, cytochrome bo3 R257Q; experiment: steady state ubiquinol-1 oxidase activity; assay type: biochemical, E. coli; details: read-out: KM UQ1H2
cytochrome bo3 D188A [11] = target: T3, cytochrome bo3 D188A; experiment: steady state ubiquinol-1 oxidase activity; assay type: biochemical, E. coli; details: read-out: KM UQ1H2
cytochrome bo3 W^II136A [12] = target: cytochrome bo3 W^II136A (Escherichia coli, UniProt P0ABI8+P0ABJ1, W136A); experiment: steady state ubiquinol-1 oxidase activity; assay type: biochemical, E. coli; details: read-out: KM UQ1H2
cytochrome bo3 W^II136A (Escherichia coli, UniProt P0ABI8+P0ABJ1, W136A), sequence (P0ABI8 whole entry): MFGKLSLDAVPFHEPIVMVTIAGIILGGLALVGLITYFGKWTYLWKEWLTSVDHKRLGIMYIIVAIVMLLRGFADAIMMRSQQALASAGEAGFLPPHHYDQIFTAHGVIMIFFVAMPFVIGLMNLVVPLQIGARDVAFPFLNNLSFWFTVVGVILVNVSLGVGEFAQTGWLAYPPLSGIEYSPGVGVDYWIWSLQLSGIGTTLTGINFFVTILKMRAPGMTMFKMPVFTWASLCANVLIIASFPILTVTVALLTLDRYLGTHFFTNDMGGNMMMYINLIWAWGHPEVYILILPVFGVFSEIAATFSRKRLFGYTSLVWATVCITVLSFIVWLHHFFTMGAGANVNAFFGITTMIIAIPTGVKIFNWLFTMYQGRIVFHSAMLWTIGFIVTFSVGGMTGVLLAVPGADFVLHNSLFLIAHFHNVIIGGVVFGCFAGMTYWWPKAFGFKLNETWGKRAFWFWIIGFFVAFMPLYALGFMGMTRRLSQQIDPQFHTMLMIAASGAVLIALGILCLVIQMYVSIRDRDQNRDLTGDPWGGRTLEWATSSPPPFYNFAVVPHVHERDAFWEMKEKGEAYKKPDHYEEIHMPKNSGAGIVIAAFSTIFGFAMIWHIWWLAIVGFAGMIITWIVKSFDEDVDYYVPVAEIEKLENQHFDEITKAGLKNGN
cytochrome bo3 W^II136A (Escherichia coli, UniProt P0ABI8+P0ABJ1, W136A), sequence (P0ABJ6 whole entry, further chain): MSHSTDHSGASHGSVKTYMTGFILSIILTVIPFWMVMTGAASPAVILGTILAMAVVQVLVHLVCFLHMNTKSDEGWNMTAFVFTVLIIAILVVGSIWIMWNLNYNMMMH
cytochrome bo3 W^II136A (Escherichia coli, UniProt P0ABI8+P0ABJ1, W136A), sequence (P0ABJ1 25-315 W136A): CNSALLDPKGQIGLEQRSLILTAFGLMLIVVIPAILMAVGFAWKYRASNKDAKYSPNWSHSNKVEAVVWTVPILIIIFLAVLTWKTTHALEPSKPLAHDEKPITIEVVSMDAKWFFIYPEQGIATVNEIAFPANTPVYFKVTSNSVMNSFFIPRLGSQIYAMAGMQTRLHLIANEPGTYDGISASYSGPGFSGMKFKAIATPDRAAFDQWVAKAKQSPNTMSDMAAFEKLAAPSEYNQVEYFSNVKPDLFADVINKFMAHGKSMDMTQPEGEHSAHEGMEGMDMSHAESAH
cytochrome bo3 W^II136A (Escherichia coli, UniProt P0ABI8+P0ABJ1, W136A), sequence (P0ABJ3 whole entry, further chain): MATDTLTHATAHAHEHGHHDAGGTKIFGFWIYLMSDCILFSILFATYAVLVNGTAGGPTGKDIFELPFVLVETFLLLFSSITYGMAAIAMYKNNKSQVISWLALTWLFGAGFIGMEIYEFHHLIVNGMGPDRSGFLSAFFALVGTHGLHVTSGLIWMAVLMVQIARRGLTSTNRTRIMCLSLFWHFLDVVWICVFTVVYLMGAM

T1 sequence (P0ABJ1 25-315): as the sequence (P0ABJ1 25-315 W136A) above, with A112W counted along it
T1 sequence (P0ABJ3 whole entry, further chain): as the sequence (P0ABJ3 whole entry, further chain) above
T1 sequence (P0ABJ6 whole entry, further chain): as the sequence (P0ABJ6 whole entry, further chain) above
T1 sequence (P0ABI8 whole entry): as the sequence (P0ABI8 whole entry) above
T4 sequence (P0ABJ1 25-315): as the sequence (P0ABJ1 25-315 W136A) above, with A112W counted along it
T4 sequence (P0ABI8 whole entry R257Q): as the sequence (P0ABI8 whole entry) above, with R257Q counted along it
T4 sequence (P0ABJ3 whole entry, further chain): as the sequence (P0ABJ3 whole entry, further chain) above
T4 sequence (P0ABJ6 whole entry, further chain): as the sequence (P0ABJ6 whole entry, further chain) above
T3 sequence (P0ABI8 whole entry D188A): as the sequence (P0ABI8 whole entry) above, with D188A counted along it
T3 sequence (P0ABJ6 whole entry, further chain): as the sequence (P0ABJ6 whole entry, further chain) above
T3 sequence (P0ABJ3 whole entry, stated change not applied, further chain): as the sequence (P0ABJ3 whole entry, further chain) above
T3 sequence (P0ABJ1 25-315, further chain): as the sequence (P0ABJ1 25-315 W136A) above, with A112W counted along it
T2 sequence (P0ABI8 whole entry D188N): as the sequence (P0ABI8 whole entry) above, with D188N counted along it
T2 sequence (P0ABJ3 whole entry, stated change not applied, further chain): as the sequence (P0ABJ3 whole entry, further chain) above
T2 sequence (P0ABJ6 whole entry, further chain): as the sequence (P0ABJ6 whole entry, further chain) above
T2 sequence (P0ABJ1 25-315, further chain): as the sequence (P0ABJ1 25-315 W136A) above, with A112W counted along it
cytochrome bo3 W^II136A (Escherichia coli, UniProt P0ABI8), sequence (P0ABJ6 whole entry): as the sequence (P0ABJ6 whole entry, further chain) above
cytochrome bo3 W^II136A (Escherichia coli, UniProt P0ABI8), sequence (P0ABJ3 whole entry, further chain): as the sequence (P0ABJ3 whole entry, further chain) above
cytochrome bo3 W^II136A (Escherichia coli, UniProt P0ABI8), sequence (P0ABI8 whole entry): as the sequence (P0ABI8 whole entry) above
cytochrome bo3 W^II136A (Escherichia coli, UniProt P0ABI8), sequence (P0ABJ1 25-315 W136A, further chain): as the sequence (P0ABJ1 25-315 W136A) above
cytochrome bo3 H98S, sequence (P0ABI8 whole entry H98S): as the sequence (P0ABI8 whole entry) above, with H98S counted along it
cytochrome bo3 H98S, sequence (P0ABJ3 whole entry, further chain): as the sequence (P0ABJ3 whole entry, further chain) above
cytochrome bo3 H98S, sequence (P0ABJ6 whole entry, further chain): as the sequence (P0ABJ6 whole entry, further chain) above
cytochrome bo3 H98S, sequence (P0ABJ1 25-315, further chain): as the sequence (P0ABJ1 25-315 W136A) above, with A112W counted along it
wild type cytochrome bo3 (no bound Q8), sequence (P0ABJ3 whole entry): as the sequence (P0ABJ3 whole entry, further chain) above
wild type cytochrome bo3 (no bound Q8), sequence (P0ABJ1 25-315, further chain): as the sequence (P0ABJ1 25-315 W136A) above, with A112W counted along it
wild type cytochrome bo3 (no bound Q8), sequence (P0ABI8 whole entry): as the sequence (P0ABI8 whole entry) above
wild type cytochrome bo3 (no bound Q8), sequence (P0ABJ6 whole entry, further chain): as the sequence (P0ABJ6 whole entry, further chain) above

| Structure (SMILES) | effect on formation of the semiquinone at the QH-site (EPR signal) (wild type cytochrome bo3 [1]) | pattern of inhibition (wild type cytochrome bo3 [2]) | pKd (cytochrome bo3 D188N [3]) | pKd (cytochrome bo3 W^II136A [4]) | pKd (cytochrome bo3 D188A [5]) | pKd [6] | pKd (cytochrome bo3 R257Q [7]) | pKd (wild type cytochrome bo3 [8]; wild type + 300 μM Q1) | pKd (wild type cytochrome bo3 [8]; wild type + 1500 μM Q1) | pKd (wild type cytochrome bo3 [8]; wild type, one equivalent of ubiquinone-8 bound, 1 μM HQNO, pH 8.3) | number of HQNO binding sites (best fit, independent sites model) (wild type cytochrome bo3 [8]; wild type with ubiquinone-8 bound) | pKd (cytochrome bo3 H98S) | pKi (wild type cytochrome bo3 [2]; read-out: Ki, inhibition of ubiquinol-1 oxidase activity by HQNO, coupled assay, enzyme with ubiquinone-8 bound to the QH site) | Km (cytochrome bo3 D188N [9]) [µM] | Km (cytochrome bo3 R257Q [10]) [µM] | Km (cytochrome bo3 D188A [11]) [µM] | Km (cytochrome bo3 W^II136A [12]) [µM] | Km (wild type cytochrome bo3 [2]; read-out: KM UQ1H2, wild type) [µM] |
| --- | --- | --- | --- | --- | --- | --- | --- | --- | --- | --- | --- | --- | --- | --- | --- | --- | --- | --- |
| CCCCCCCCCCc1c(C)c(=O)c2ccccc2n1O [AC1-10, aurachin C1-10] | prevents formation of the semiquinone EPR signal | competitive | – | – | – | – | – | – | – | – | – | – | – | – | – | – | – | – |
| CCCCCCCc1cc(=O)c2ccccc2n1O [HQNO] | prevents formation of the semiquinone | noncompetitive | 5.40 | 5.39 | 5.30 | 5.24 | 5.40 | 5.39 | 5.17 | 5.40 | 1.1 and 1 | 5.44 | 6.13 | – | – | – | – | – |
| COc1c(O)c(C)c(CC=C(C)C)c(O)c1OC [UQ1H2, ubiquinol-1] | – | – | – | – | – | – | – | – | – | – | – | – | – | 52 | 60 | 56 | 63 | 53 |

From publication PMC2922442 (Biochimica et biophysica acta, 2010)
